Test results published in ChEMBL document CHEMBL1142136, “Contribution of target gene mutations and efflux to decreased susceptibility of Salmonella enterica serovar typhimurium to fluoroquinolones and other antimicrobials” (2007).
≈ marks a conversion by molar mass, not a printed value.

What was measured:
Type in all cases: functional, Salmonella enterica subsp. enterica serovar Typhimurium
Salmonella typhimurium [1] = assay: Antimicrobial activity against Salmonella enterica serovar Typhimurium S21-3 with GyrA S83F, ParC S80I mutation
Summary of the method: (§1)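 MICs measured by broth microdilution on the Sensititre automated system and interpreted by CLSI broth microdilution standards. Ciprofloxacin was also tested by agar dilution, widening the range to 0.0075–128 μg/ml. Quality control strains were E. coli ATCC 25922 and 35218, E. faecalis ATCC 29212, S. aureus ATCC 29213 and P. aeruginosa ATCC 27853.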

Salmonella typhimurium [2] = assay: Antimicrobial activity against Salmonella enterica serovar Typhimurium CHS38 gyrA+ with GyrA D87G mutation; summary of the method: as §1
Salmonella typhimurium [3] = assay: Antimicrobial activity against Salmonella enterica serovar Typhimurium CS9 acrAB::Kan with GyrA S83F, D87N, ParC S80I mutation; summary of the method: as §1
Salmonella typhimurium [4] = assay: Antimicrobial activity against Salmonella enterica serovar Typhimurium S21; summary of the method: as §1
Salmonella typhimurium [5] = assay: Antimicrobial activity against Salmonella enterica serovar Typhimurium CS3 gyrA+ with GyrA S83F, D87N, ParC S80I mutation; summary of the method: as §1
Salmonella typhimurium [6] = assay: Antimicrobial activity against Salmonella enterica serovar Typhimurium S21-1 GyrA S83F mutant; summary of the method: as §1
Salmonella typhimurium [7] = assay: Antimicrobial activity against Salmonella enterica serovar Typhimurium CS3 acrAB::Kan with GyrA S83F, D87N, ParC S80I mutation; summary of the method: as §1
Salmonella typhimurium [8] = assay: Antimicrobial activity against Salmonella enterica serovar Typhimurium S21-4 gyrA+ with ParC S80I mutation; summary of the method: as §1
Salmonella typhimurium [9] = assay: Antimicrobial activity against Salmonella enterica serovar Typhimurium CS9 with GyrA S83F, D87N, ParC S80I mutation; summary of the method: as §1
Salmonella typhimurium [10] = assay: Antimicrobial activity against Salmonella enterica serovar Typhimurium CS1 tolC::Kan with GyrA S83F, D87N, ParC S80I mutation; summary of the method: as §1
Salmonella typhimurium [11] = assay: Antimicrobial activity against Salmonella enterica serovar Typhimurium S21-2 gyrA+ with ParC S80I mutation; summary of the method: as §1
Salmonella typhimurium [12] = assay: Antimicrobial activity against Salmonella enterica serovar Typhimurium CHS14 tolC::Kan with GyrA D87G mutant; summary of the method: as §1
Salmonella typhimurium [13] = assay: Antimicrobial activity against Salmonella enterica serovar Typhimurium CHS18 gyrA+ with GyrA S38F mutation; summary of the method: as §1
Salmonella typhimurium [14] = assay: Antimicrobial activity against Salmonella enterica serovar Typhimurium CS1 with GyrA S83F, D87N, ParC S80I mutation; summary of the method: as §1
Salmonella typhimurium [15] = assay: Antimicrobial activity against Salmonella enterica serovar Typhimurium S21-4 with GyrA S83F, ParC S80I mutation; summary of the method: as §1
Salmonella typhimurium [16] = assay: Antimicrobial activity against Salmonella enterica serovar Typhimurium CHS38 tolC::Kan with GyrA D87G mutation; summary of the method: as §1
Salmonella typhimurium [17] = assay: Antimicrobial activity against Salmonella enterica serovar Typhimurium CHS14 acrAB::Kan with GyrA D87G mutation; summary of the method: as §1
Salmonella typhimurium [18] = assay: Antimicrobial activity against Salmonella enterica serovar Typhimurium CHS14 gyrA+ with GyrA D87G mutation; summary of the method: as §1
Salmonella typhimurium [19] = assay: Antimicrobial activity against Salmonella enterica serovar Typhimurium CS9 gyrA+ with GyrA S83F, D87N, ParC S80I mutation; summary of the method: as §1
Salmonella typhimurium [20] = assay: Antimicrobial activity against Salmonella enterica serovar Typhimurium CHS18 with GyrA S38F mutation; summary of the method: as §1
Salmonella typhimurium [21] = assay: Antimicrobial activity against Salmonella enterica serovar Typhimurium S21-1 gyrA+; summary of the method: as §1
Salmonella typhimurium [22] = assay: Antimicrobial activity against Salmonella enterica serovar Typhimurium CS3 tolC::Kan with GyrA S83F, D87N, parC S80I mutation; summary of the method: as §1
Salmonella typhimurium [23] = assay: Antimicrobial activity against Salmonella enterica serovar Typhimurium S21-3 gyrA+ with ParC S80I mutation; summary of the method: as §1
Salmonella typhimurium [24] = assay: Antimicrobial activity against Salmonella enterica serovar Typhimurium S21 gyrA+; summary of the method: as §1
Salmonella typhimurium [25] = assay: Antimicrobial activity against Salmonella enterica serovar Typhimurium CHS38 acrAB::Kan with GyrA D87G mutation; summary of the method: as §1
Salmonella typhimurium [26] = assay: Antimicrobial activity against Salmonella enterica serovar Typhimurium CS1 gyrA+ with GyrA S83F, D87N, ParC S80I mutation; summary of the method: as §1
Salmonella typhimurium [27] = assay: Antimicrobial activity against Salmonella enterica serovar Typhimurium S21-2 with GyrA S83F, ParC S80I mutation; summary of the method: as §1
Salmonella typhimurium [28] = assay: Antimicrobial activity against Salmonella enterica serovar Typhimurium CS1 acrAB::Kan with GyrA S83F, D87N, ParC S80I mutation; summary of the method: as §1
Salmonella typhimurium [29] = assay: Antimicrobial activity against Salmonella enterica serovar Typhimurium CS9 tolC::Kan with GyrA S83F, D87N, ParC S80I mutation; summary of the method: as §1
Salmonella typhimurium [30] = assay: Antimicrobial activity against Salmonella enterica serovar Typhimurium S21-4 tolC::Kan with GyrA S83F, ParC S80I mutation; summary of the method: as §1
Salmonella typhimurium [31] = assay: Antimicrobial activity against Salmonella enterica serovar Typhimurium CHS38 with GyrA D87G mutation; summary of the method: as §1
Salmonella typhimurium [32] = assay: Antimicrobial activity against Salmonella enterica serovar Typhimurium CHS18 acrAB::Kan with GyrA S38F mutation; summary of the method: as §1
Salmonella typhimurium [33] = assay: Antimicrobial activity against Salmonella enterica serovar Typhimurium CHS14 with GyrA D87G mutation; summary of the method: as §1
Salmonella typhimurium [34] = assay: Antimicrobial activity against Salmonella enterica serovar Typhimurium CS3 with GyrA S83F, D87N, ParC S80I mutation; summary of the method: as §1
Salmonella typhimurium [35] = assay: Antimicrobial activity against Salmonella enterica serovar Typhimurium S21 acrAB::Kan
Summary of the method: (§2)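 MICs by automated broth microdilution panels, interpreted to CLSI broth microdilution standards. Ciprofloxacin additionally tested by agar dilution across 0.0075 to 128 μg/ml. Quality control strains: E. coli ATCC 25922 and 35218, Enterococcus faecalis ATCC 29212, S. aureus ATCC 29213, P. aeruginosa ATCC 27853. Test strains are kanamycin-marked deletion mutants of ground-beef isolate S21.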

Salmonella typhimurium [36] = assay: Antimicrobial activity against Salmonella enterica serovar Typhimurium CHS18 tolC::Kan with GyrA S38F mutation; summary of the method: as §1
Salmonella typhimurium [37] = assay: Antimicrobial activity against Salmonella enterica serovar Typhimurium S21 tolC::Kan; summary of the method: as §2

SMILES: CN(C)[C@@H]1C(O)=C(C(N)=O)C(=O)[C@@]2(O)C(O)=C3C(=O)c4c(O)cccc4[C@@](C)(O)[C@H]3C[C@@H]12 [TETRACYCLINE]
- MIC (Salmonella typhimurium [1]): > 32 µg/mL
- MIC (Salmonella typhimurium [2]): 32 µg/mL (≈ 72 µM)
- MIC (Salmonella typhimurium [3]): > 32 µg/mL
- MIC (Salmonella typhimurium [4]): < 4 µg/mL
- MIC (Salmonella typhimurium [5]): > 32 µg/mL
- MIC (Salmonella typhimurium [6]): 32 µg/mL (≈ 72 µM)
- MIC (Salmonella typhimurium [7]): > 32 µg/mL
- MIC (Salmonella typhimurium [8]): > 32 µg/mL
- MIC (Salmonella typhimurium [9]): > 32 µg/mL
- MIC (Salmonella typhimurium [10]): 32 µg/mL (≈ 72 µM)
- MIC (Salmonella typhimurium [11]): > 32 µg/mL
- MIC (Salmonella typhimurium [12]): > 32 µg/mL
- MIC (Salmonella typhimurium [13]): 4 µg/mL (≈ 9 µM)
- MIC (Salmonella typhimurium [14]): > 32 µg/mL
- MIC (Salmonella typhimurium [15]): > 32 µg/mL
- MIC (Salmonella typhimurium [16]): 16 µg/mL (≈ 36 µM)
- MIC (Salmonella typhimurium [17]): > 32 µg/mL
- MIC (Salmonella typhimurium [18]): > 32 µg/mL
- MIC (Salmonella typhimurium [19]): > 32 µg/mL
- MIC (Salmonella typhimurium [20]): 4 µg/mL (≈ 9 µM)
- MIC (Salmonella typhimurium [21]): 32 µg/mL (≈ 72 µM)
- MIC (Salmonella typhimurium [22]): 32 µg/mL (≈ 72 µM)
- MIC (Salmonella typhimurium [23]): > 32 µg/mL
- MIC (Salmonella typhimurium [24]): < 4 µg/mL
- MIC (Salmonella typhimurium [25]): 16 µg/mL (≈ 36 µM)
- MIC (Salmonella typhimurium [26]): > 32 µg/mL
- MIC (Salmonella typhimurium [27]): > 32 µg/mL
- MIC (Salmonella typhimurium [28]): > 32 µg/mL
- MIC (Salmonella typhimurium [29]): 32 µg/mL (≈ 72 µM)
- MIC (Salmonella typhimurium [30]): 8 µg/mL (≈ 18 µM)
- MIC (Salmonella typhimurium [31]): 32 µg/mL (≈ 72 µM)
- MIC (Salmonella typhimurium [32]): 4 µg/mL (≈ 9 µM)
- MIC (Salmonella typhimurium [33]): > 32 µg/mL
- MIC (Salmonella typhimurium [34]): > 32 µg/mL
- MIC (Salmonella typhimurium [35]): < 4 µg/mL
- MIC (Salmonella typhimurium [36]): 4 µg/mL (≈ 9 µM)
- MIC (Salmonella typhimurium [37]): < 4 µg/mL
